Broadly, the IC50 is the concentration that inhibits the measured activity by half. Low readings indicate inhibition by little substance, high ones a need for much substance.

We go through seven molecules from ChEMBL document CHEMBL1149663, “Design, synthesis and biological evaluation of 1,4-benzodiazepine-2,5-dione-based HDAC inhibitors” (Bioorg Med Chem Lett, 2007).

The source made the active and inactive calls. The calls are words filed in the database; no cut-off is given here.

A short description of assay [1]: (§1) Antiproliferative activity against H661 cells after 48 hrs by XTT assay. The conditions noted are these: Homo sapiens, NCI-H661, 48 h. The class given is functional, cell-based. The essentials: (§2)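 Non-small cell lung cancer H661 cells were treated for 48 h, and proliferation was read by XTT assay as % of untreated control. Each analogue was run in three to four independent experiments, each in triplicate. IC50 was taken from the proliferation curves as the concentration giving 50% inhibition of proliferation.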

The test system of assay [2] is NCI-H661. The assay is described as §1. As to conditions: Homo sapiens. Format: functional, cell-based. In short, it runs like this: as §2
The nature of assay [3]: Antiproliferative activity against H661 cells at 5 uM after 48 hrs by XTT assay. Format: functional, Homo sapiens, NCI-H661. The essentials:
as §2
(In general: Formazan colour is commonly taken as a measure of viable cells.)

For `O=C(CCCCCN1C(=O)c2ccccc2N(Cc2cccc3ccccc23)C(=O)[C@@H]1Cc1ccccc1)NO`, the IC50 in assay [1] amounted to 16 µM. Still for that read-out and setting: as for `CC(/C=C/C(=O)NO)=C\[C@@H](C)C(=O)c1ccc(N(C)C)cc1` [TRICHOSTATIN], the figure is 0.085 µM. Turning to `CN1C(=O)[C@H](Cc2ccccc2)N(CCCCCC(=O)NO)C(=O)c2ccccc21`, the result in assay [2] was inactive. In turn, `Cc1cc(C)cc(CN2C(=O)[C@H](Cc3ccccc3)N(C/C=C/CCC(=O)NO)C(=O)c3ccccc32)c1` had an IC50 in assay [1] of 17 µM. `O=C(CC/C=C/CN1C(=O)c2ccccc2N(Cc2ccccc2)C(=O)[C@@H]1Cc1ccccc1)NO`: the IC50 in assay [1] was 8 µM. The molecule further gave an Activity in assay [3] of 80%. In the same order, the values of `Cc1cc(C)cc(CN2C(=O)[C@H](Cc3ccccc3)N(CCCCCC(=O)NO)C(=O)c3ccccc32)c1` are 8 µM and 80%.

`O=C(CCCCCN1C(=O)c2ccccc2N(Cc2ccccc2)C(=O)[C@@H]1Cc1ccccc1)NO` displayed an IC50 in assay [1] of 6 µM. Moreover, in assay [3], the Activity stood at 40%.
